ChEMBL document CHEMBL1122201, “Carboxyimamidate, a low-molecular-weight polyelectrolyte with antitumor properties and low toxicity” (1982)
Values joined by “and” are separate entries in the source; they are usually repeats but may differ in a detail not shown here. Identical values can stand only once.

Experiments:
Mus musculus [1] = assay: Average proportion of total treated mice without palpable tumors was determined in the subcutaneous Lewis Lung Carcinoma model at a dose of 100-125 (mg/kg)/day; format: functional
Outline: (§1)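 Sc-implanted Lewis lung carcinoma in mice, groups of 10. Agent dissolved in sterile saline and given daily on days 1-5, 1-8 or 1-10, ip or sc (0.5 mL/mouse). Each experiment had 3 or 4 untreated control groups of 10. The read-out was the average proportion of treated mice without palpable tumor on day 14, pooled over independent experiments as mean ± SE.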

Mus musculus [2] = assay: Average proportion of total treated mice without palpable tumors was determined in the subcutaneous Lewis Lung Carcinoma model at a dose of 900-1000 (mg/kg)/day; format: functional; outline: as §1
Mus musculus [3] = assay: Percent increase of mean life span of treated groups relative to the mean of the untreated control groups in the subcutaneous Lewis Lung Carcinoma model at a dose of 100-125 mg/kg/day; format: functional
Outline: (§2)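 Lewis lung carcinoma model in mice, groups of 10. Dosing daily on days 1-5, 1-8 or 1-10, ip or subcutaneous. Dose ranges pooled from nine independent experiments run at different levels. ILS is the percent increase in mean life span, excluding cures, over the mean of 3 or 4 untreated control groups of 10. Survivors scored at day 60.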

Mus musculus [4] = assay: Percent increase of mean life span of treated groups relative to the mean of the untreated control groups in the subcutaneous Lewis Lung Carcinoma model at a dose of 1200-1500 (mg/kg)/day; format: functional; outline: as §2
Mus musculus [5] = assay: Percent increase of mean life span of treated groups relative to the mean of the untreated control groups in the subcutaneous Lewis Lung Carcinoma model at a dose of 158-251 (mg/kg)/day; format: functional; outline: as §2
Mus musculus [6] = assay: Percent increase of mean life span of treated groups relative to the mean of the untreated control groups in the subcutaneous Lewis Lung Carcinoma model at a dose of 2400-2512 (mg/kg)/day; format: functional; outline: as §2
Mus musculus [7] = assay: Percent increase of mean life span of treated groups relative to the mean of the untreated control groups in the subcutaneous Lewis Lung Carcinoma model at a dose of 300-400 (mg/kg)/day; format: functional; outline: as §2
Mus musculus [8] = assay: Percent increase of mean life span of treated groups relative to the mean of the untreated control groups in the subcutaneous Lewis Lung Carcinoma model at a dose of 500-600 (mg/kg)/day; format: functional; outline: as §2
Mus musculus [9] = assay: Percent increase of mean life span of treated groups relative to the mean of the untreated control groups in the subcutaneous Lewis Lung Carcinoma model at a dose of 62-75 (mg/kg)/day; format: functional; outline: as §2
Mus musculus [10] = assay: Percent increase of mean life span of treated groups relative to the mean of the untreated control groups in the subcutaneous Lewis Lung Carcinoma model at a dose of 900-1000 (mg/kg)/day; format: functional; outline: as §2
Mus musculus [11] = organism: Mus musculus; assay: Increase in mean life span was measured against EMT6 mammary carcinoma cells; format: functional
Outline: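 EMT6 given as sc trochar implants in C3H mice, groups of 10. Drug given ip in sterile saline, 0.5 mL/mouse, at or below the maximally tolerated dose for the schedule. Mean life span excludes long-term tumor-free survivors. Animals held 60 days after implantation; Student's t test against untreated controls.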

Mus musculus [12] = organism: Mus musculus; assay: Increase in mean life span was measured against Gardner lymphosarcoma cells; format: functional
Outline: (§3)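 10^6 Trypan blue-excluding cells implanted ip (P815 sc) in groups of 10 mice: B6D2F1 for L5178Y and P815, BALB/c for ADJ-PC6, C3H for Gardner. Drug given ip in sterile saline, 0.5 mL/mouse, at or below the maximally tolerated dose for the schedule. ILS excludes long-term tumor-free survivors. Animals held 60 days; Student's t test against untreated controls.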

Mus musculus [13] = organism: Mus musculus; assay: Increase in mean life span was measured against L5178 Y leukemia cells; format: functional; outline: as §3
Mus musculus [14] = organism: Mus musculus; assay: Increase in mean life span was measured against M5076 ovarian tumor; format: functional
Outline: (§4)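 Tumor brei, 10%, 0.5 mL, implanted sc in groups of 10 mice: CD2F1 for Nettesheim and Madison, B6D2F1 for M5076. M5076 also implanted ip with the same inoculum; Madison im at 0.2 mL. Drug given ip in saline, 0.5 mL/mouse, at or below the maximally tolerated dose. ILS excludes long-term survivors. Animals held 60 days; t test.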

Mus musculus [15] = organism: Mus musculus; assay: Increase in mean life span was measured against M5076 ovarian tumor cells; format: functional; outline: as §4
Mus musculus [16] = organism: Mus musculus; assay: Increase in mean life span was measured against Madison 109 lung carcinoma cells; format: functional, M109; outline: as §4
Mus musculus [17] = organism: Mus musculus; assay: Increase in mean life span was measured against Nettesheim lung carcinoma cells; format: functional; outline: as §4
Mus musculus [18] = organism: Mus musculus; assay: Increase in mean life span was measured against colon carcinoma; format: functional
Mus musculus [19] = organism: Mus musculus; assay: Increase in mean life span was measured against colon carcinoma 26; format: functional
Outline: (§5)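 Colon carcinoma 26: 0.5 mL of 1% brei implanted sc or ip in groups of 10 CD2F1 mice. Drug given ip in sterile saline, 0.5 mL/mouse, at or below the maximally tolerated dose for the schedule. Mean life span excludes long-term tumor-free survivors. Animals held 60 days; Student's t test against untreated controls.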

Mus musculus [20] = organism: Mus musculus; assay: Increase in mean life span was measured against colon carcinoma 26 cells; format: functional, Colon 26; outline: as §5
Mus musculus [21] = assay: Average proportion of total treated mice without palpable tumors was determined in the subcutaneous Lewis Lung Carcinoma model at a dose of 1200-1500 (mg/kg)/day; format: functional; outline: as §1
Mus musculus [22] = assay: Average proportion of total treated mice without palpable tumors was determined in the subcutaneous Lewis Lung Carcinoma model at a dose of 158-251 (mg/kg)/day; format: functional; outline: as §1
Mus musculus [23] = assay: Average proportion of total treated mice without palpable tumors was determined in the subcutaneous Lewis Lung Carcinoma model at a dose of 2400-2512 (mg/kg)/day; format: functional; outline: as §1
Mus musculus [24] = assay: Average proportion of total treated mice without palpable tumors was determined in the subcutaneous Lewis Lung Carcinoma model at a dose of 300-400 (mg/kg)/day; format: functional; outline: as §1
Mus musculus [25] = assay: Average proportion of total treated mice without palpable tumors was determined in the subcutaneous Lewis Lung Carcinoma model at a dose of 500-600 (mg/kg)/day; format: functional; outline: as §1
Mus musculus [26] = assay: Average proportion of total treated mice without palpable tumors was determined in the subcutaneous Lewis Lung Carcinoma model at a dose of 62-75 (mg/kg)/day; format: functional; outline: as §1
Mus musculus [27] = assay: Proportion of survivors was determined on the 60th day at a dose of 100-125 mg/kg/day; format: functional; outline: as §2

Compound: CC(c1ccccc1)C1C(=O)NC(=O)C1CCC(C(N)=O)C(CCC(CC(=O)O)C(N)=O)C(=O)O.N.N (configuration not stated)
- Average proportion (Mus musculus [1]): 0.1
- Average proportion (Mus musculus [2]): 0.47
- ILS (Mus musculus [3]): 12%
- ILS (Mus musculus [4]): 24%
- ILS (Mus musculus [5]): 15%
- ILS (Mus musculus [6]): -28%
- ILS (Mus musculus [7]): 17%
- ILS (Mus musculus [8]): 15%
- ILS (Mus musculus [9]): 12%
- ILS (Mus musculus [10]): 19%
- ILS (Mus musculus [11]): 13%
- ILS (Mus musculus [12]): 4%
- ILS (Mus musculus [13]): 5%
- ILS (Mus musculus [14]): 20%
- ILS (Mus musculus [15]): 40%
- ILS (Mus musculus [16]): 27% and 23% and 20%
- ILS (Mus musculus [17]): 6%
- ILS (Mus musculus [18]): 14%
- ILS (Mus musculus [19]): 22%
- ILS (Mus musculus [20]): 48% and 31% and 75%
- Average proportion (Mus musculus [21]): 0.48
- Average proportion (Mus musculus [22]): 0.14
- Average proportion (Mus musculus [23]): 0.6
- Average proportion (Mus musculus [24]): 0.27
- Average proportion (Mus musculus [25]): 0.29
- Average proportion (Mus musculus [26]): 0.08
- Proportion of survivors (Mus musculus [27]): 0.04
